Experimental data: article PMC7305479 (Russian Journal of Bioorganic Chemistry, 2020)

Columns and labels:
[1] = test system: influenza virus strain A/PR/8/34 (H1N1); assay: organism not typed; format: cell-based, Influenza A virus (IVA); conditions: for SI (selectivity index, CC50/EC50): Influenza A virus, MDCK cells
[2] = test system: parainfluenza type 3 strain v2932; assay: microbe, parasite or virus in culture; format: cell-based, Human parainfluenza virus type 3 (PIV-3); conditions: for SI (selectivity index, CC50/EC50): PIV-3, HEp-2 cells
[3] = test system: respiratory syncytial virus A2; assay: Antiviral activity against respiratory syncytial virus in HEp-2 culture; format: cell-based, Human respiratory syncytial virus (RSV); conditions: for SI (selectivity index, CC50/EC50): RSV, HEp-2 cells
Method in brief: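 HEp-2 monolayers infected with 10-fold dilutions (10–1–10–7) of RSV A2. Test compound was pre-applied 1 h in 3-fold dilutions, starting from the CC50-level concentration made from a 2000 µg/mL DMSO stock. It was re-added at double concentration with virus for 1 h, then washed out and re-applied for 6 days at 37°C, 5% CO2. Read-out was acetone-fixed cell-ELISA (TMB, OD 450 nm), with Reed–Muench titers.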

Cytotoxicity measurement [4] = format: cell-based; conditions: dog, MDCK cells
Method in brief: (§1)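 Test compound was diluted 2-fold in medium from 2000 µg/mL DMSO stocks and applied to washed monolayers for 24 h at 37°C, 5% CO2. Cells were PBS-washed, then given MTT ([…] in medium) for 1.5 h. The product was dissolved in 96% ethanol and OD read at 535 nm. CC50 was derived from the data by curve analysis.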

MDCK cell culture = assay: Cytotoxicity measurement; format: cell-based
Method in brief: as §1

Cytotoxicity measurement [5] = format: cell-based; conditions: human, HEp-2 cells
Method in brief: as §1

HEp-2 culture = assay: Cytotoxicity measurement; format: cell-based; conditions: for CC50: MTT, 24 h
Method in brief: as §1

herpes simplex type 1 = conditions: cited from earlier work
tick-borne encephalitis = conditions: cited from earlier work
[6] = test system: broad spectrum of enveloped viruses; conditions: cited from earlier work
Solubility = format: physicochemical
[7] = human respiratory syncytial virus, HEp-2

SMILES | SI (selectivity index, CC50/EC50) [1] | EC50 ([1]; MDCK) [µM] | EC50 ([2]; Human respirovirus 3, HEp-2) [nM] | SI (selectivity index, CC50/EC50) [2] | SI (selectivity index, CC50/EC50) [3] | EC50 [3, 7] [nM] | CC50 at 24 h (Cytotoxicity measurement [4]) [µM] | CC50 at 24 h (Cytotoxicity measurement [5]) [µM] | antiviral activity (in words) [6] | also measured
CC(C)(C)C(=O)OCn1c(=O)c(C#Cc2ccc3c4cccc5cccc(c6cccc2c63)c54)cn(CC(=O)O)c1=O [cm1pUY11 (III), 1-carboxymethyl-3-pivaloyloxymethyl-5-(perylen-3-ylethynyl)uracil] | 68 | 0.5 ± 0.02 | 4300 ± 200 | 10 | 24 | 1900 ± 100 | 34 ± 1.9 | 45 ± 3.4 |  | cytotoxic properties (in words) (MDCK cell culture; MDCK cell culture, compared with the other three compounds): significantly more pronounced cytotoxic properties; cytotoxic properties (in words) (HEp-2 culture; HEp-2 cell culture, compared with the other three compounds): significantly more pronounced cytotoxic properties; antiviral activity (in words) (herpes simplex type 1): activity; antiviral activity (in words) (tick-borne encephalitis): activity
O=c1[nH]c(=O)n([C@@H]2O[C@H](CO)[C@@H](O)[C@@H]2O)cc1C#Cc1ccc2c3cccc4cccc(c5cccc1c52)c43 [aUY11 (II), 5-(perylen-3-ylethynyl)-arabino-uridine] |  |  |  |  |  |  |  |  | highly active | EC50 ([1]; Influenza A virus A/PR/8/34 (H1N1) in MDCK cells): 5.2 ± 0.4 µM; EC50 ([2]; PIV-3 strain v2932 in HEp-2 cells): 1300 ± 300 nM; EC50 ([3]; RSV A2 in HEp-2 cells): 2300 ± 100 nM; CC50 (MDCK cell culture; MDCK cell culture (IVA columns), MTT, 24 h): 894 ± 23 µM; CC50 (HEp-2 culture; HEp-2 culture (PIV-3 columns)): 998 ± 59 µM; CC50 (HEp-2 culture; HEp-2 culture (RSV columns)): 998 ± 59 µM
O=c1[nH]c(=O)n([C@H]2C[C@H](O)[C@@H](CO)O2)cc1C#Cc1ccc2c3cccc4cccc(c5cccc1c52)c43 [dUY11 (I), 5-(perylen-3-ylethynyl)-2′-deoxy-uridine] | 180 | 2.7 ± 0.7 | 2200 ± 500 | 270 | 330 | 1800 ± 200 | 492 ± 56 | 598 ± 44 | highly active | 
O=c1[nH]c(=O)n([C@@H]2O[C@H](CO)[C@@H](O)[C@H]2O)cc1C#Cc1ccc2c3cccc4cccc(c5cccc1c52)c43 [rUY11 (IV), 5-(Perylen-3-ylethynyl)uridine] | 100 | 6.4 ± 1.2 | 2900 ± 400 | 210 | 84 | 7100 ± 200 | 658 ± 34 | 599 ± 23 |  | solubility in DMSO (Solubility; DMSO): fairly soluble; solubility in water (Solubility; water): only slightly soluble
